Assay outcomes deposited in PubChem by The Scripps Research Institute Molecular Screening Center.
The list is not random: actives were taken first. Their share in the collection is about 2.7%.
V1aR counter – agonists of human V1a receptor, primary screen, counter-screen for OXTR agonist project, fluorescence, CHO-V1R cells; Vasopressin V1a receptor (Homo sapiens), P37288; Fluo-8 calcium fluorescence, agonist mode; 0% DMSO, 100% 3 nM vasopressin; activation, % at 3 µM; 320,000 compounds, 0.25% hits;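 active = activation above the mean activation of all tested compounds plus 3 SD, per screening run, cut at about 20% in these data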;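 also: signal is peak over basal fluorescence ratio across a 100 second FLIPR read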
Target sequence (P37288 whole entry, looked up): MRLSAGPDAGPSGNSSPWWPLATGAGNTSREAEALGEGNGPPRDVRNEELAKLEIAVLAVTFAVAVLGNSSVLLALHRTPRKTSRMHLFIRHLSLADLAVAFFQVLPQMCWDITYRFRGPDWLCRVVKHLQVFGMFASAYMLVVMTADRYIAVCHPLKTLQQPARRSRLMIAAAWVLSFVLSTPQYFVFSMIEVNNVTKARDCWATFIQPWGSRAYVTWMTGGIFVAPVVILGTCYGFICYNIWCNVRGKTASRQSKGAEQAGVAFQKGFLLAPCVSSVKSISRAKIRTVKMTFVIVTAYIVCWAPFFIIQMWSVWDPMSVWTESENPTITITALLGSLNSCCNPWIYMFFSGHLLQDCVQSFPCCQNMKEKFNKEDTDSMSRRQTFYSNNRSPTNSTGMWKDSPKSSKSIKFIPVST
CHO parental Ca – ATP-evoked calcium signal inhibitors, parental CHO, primary screen, counter-screen for OX1R antagonist project, cell-based, fluorescence, Fluo-8 calcium dye. parental CHO-K1, ATP-induced calcium, Fluo-8 fluorescence. inhibition, % at 5.6 µM. 330,000 compounds, 0.63% hits;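 active = inhibition above that plate's mean sample inhibition plus 3 SD, cut at about 26% in these data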;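 also: 0% = ATP-challenged DMSO wells and 100% = DMSO wells without ATP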
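test system = CHO parental line | reagent = ATP stimulus | measured by = intracellular calcium via Fluo-8 no-wash fluorescent dye | control set = ATP and no-ATP DMSO wells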
OXTR ag – human OXTR agonists, primary screen, fluorescence, CHO-OTR cells, Fluo-8 calcium; AID 2435, 2010; activation, % at 3 µM; Fluo-8 calcium fluorescence; normalized: DMSO 0%, oxytocin 100%; 320,000 compounds, 0.32% hits; Oxytocin receptor (Homo sapiens), P30559;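 active = activation above the mean of all tested compounds plus 3 SD, cutoff set per screening run, cut at about 20% in these data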;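 also: peak over basal fluorescence ratio from a 100 s FLIPR kinetic read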
OX1R antag-1 – OX1R (HCRTR1) antagonists, primary screen, fluorescence, CHO/OX1R cells, Fluo-8 calcium, orexin A; Orexin/Hypocretin receptor type 1 (Homo sapiens), O43613; Fluo-8 calcium fluorescence; inhibition, % at 5 µM; 330,000 compounds, 0.43% hits;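 active = inhibition above its plate's threshold, mean inhibition of all tested compounds on the plate plus 3 SD, cut at about 37% in these data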;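 also: 0% = orexin A challenge wells and 100% = SB-334867-A antagonist wells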
OX1R antag-2 – antagonists of human orexin 1 receptor (OX1R); Orexin/Hypocretin receptor type 1 (Homo sapiens), O43613; OX1R-expressing cells, FRET antagonist read-out; inhibition, % at 6.6 µM; 330,000 compounds, 1.8% hits; AID 485270, 2010; in the data active = inhibition mostly above about 38%, no sharp cut-off; inactive = mostly below about 40%;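 also: 0% = agonist challenge alone and 100% = reference antagonist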
OXTR potentiate – human OXTR potentiators, primary screen, fluorescence, CHO-OTR cells, Fluo-8 calcium; Oxytocin receptor (Homo sapiens), P30559; Fluo-8 calcium fluorescence, potentiator mode; 0% = oxytocin EC15, 100% = EC100; 320,000 compounds, 0.061% hits; activation, % at 3 µM;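 active = activation above that plate's cutoff, the mean activation of tested compounds plus 3 SD, cut at about 6.6% in these data, passing the limit was not always enough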;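 also: 100% uses oxytocin at 75 nM as the full agonist control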
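Material: CHO-OTR cells, human receptor; compound dosing: single dose, 3.0 µM nominal final compound concentration; schedule: 6 min compound pre-incubation at room temperature, 100 s kinetic read; measured by: kinetic Fluo-8 calcium fluorescence; read-out basis: % activation vs EC15 and EC100 oxytocin; controls: EC15 oxytocin alone as 0%, 75 nM oxytocin as 100%; replicates: singlicate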
* hit, by the source's call.

`O=C(NC1=NCCS1)c1ccc([N+](=O)[O-])cc1Cl` gave V1aR counter 0, CHO parental Ca -9, OXTR ag -1, OX1R antag-1 -2, OX1R antag-2 49* and OXTR potentiate -3.
C=CCn1c(SCC(=O)NCc2ccco2)nc2sc3c(c2c1=O)CCCC3 was read as V1aR counter 0, CHO parental Ca -17, OXTR ag -1, OX1R antag-1 -28, OX1R antag-2 19 and OXTR potentiate -6.
`O=C(Nc1ccc2c(c1)OCO2)c1cnn2c1NC(c1ccco1)CC2C(F)(F)F` (stereo unspecified) gave V1aR counter 2, CHO parental Ca 47*, OXTR ag 1, OX1R antag-1 -18, OX1R antag-2 15 and OXTR potentiate -18.
For Clc1ccsc1-c1csc(-c2cccnc2)n1 the results were V1aR counter -1, CHO parental Ca -18, OXTR ag -2, OX1R antag-1 17, OX1R antag-2 71* and OXTR potentiate -14.
For O=C(CN1C2CCCC1CC(NC(=O)c1ccccc1)C2)Nc1ccccc1C(F)(F)F (stereo unspecified) the results were V1aR counter 2, CHO parental Ca -12, OXTR ag -1, OX1R antag-1 -10, OX1R antag-2 68* and OXTR potentiate -12.
Screening CCN(CC)S(=O)(=O)c1ccc(Oc2ccc(S(=O)(=O)N(CC)CC)cc2)cc1 returned V1aR counter 9, CHO parental Ca 58*, OXTR ag 18, OX1R antag-1 33, OX1R antag-2 14 and OXTR potentiate -8.
`CCOC(=O)N1CCN(C(=O)c2ccc3c(=O)n(-c4cc(OC)ccc4OC)c(=S)[nH]c3c2)CC1` gave V1aR counter 1, CHO parental Ca -11, OXTR ag -1, OX1R antag-1 -27, OX1R antag-2 21 and OXTR potentiate 0.
Screening CCN(CC)S(=O)(=O)c1cccc(NC(=O)CN2C(=O)c3ccc([N+](=O)[O-])cc3C2=O)c1 returned V1aR counter 3, CHO parental Ca -10, OXTR ag 2, OX1R antag-1 -28, OX1R antag-2 43 and OXTR potentiate -7.
For O=C(O)c1ccccc1Nc1ccc([N+](=O)[O-])cc1 the results were V1aR counter 0, CHO parental Ca -10, OXTR ag 0, OX1R antag-1 1, OX1R antag-2 10 and OXTR potentiate 4.
For Cc1ccc(S(=O)(=O)N2CCOCC2)cc1C(=O)Nc1ccc2c(c1)OCCO2 the results were V1aR counter -1, CHO parental Ca 2, OXTR ag -2, OX1R antag-1 -39, OX1R antag-2 9 and OXTR potentiate -1.
CCc1nnc(N/N=C/c2ccccc2F)n1N was read as V1aR counter 0, CHO parental Ca 6, OXTR ag 1, OX1R antag-1 6, OX1R antag-2 74* and OXTR potentiate -1.
Screening CCCCCCCCCCn1c2c(c(=N)c3c1CCC3)CCC2 returned V1aR counter 1, CHO parental Ca 39, OXTR ag 1, OX1R antag-1 48*, OX1R antag-2 20 and OXTR potentiate -21.
Screening CN(C)CCCNc1cc(O)c2ncccc2c1 returned V1aR counter 1, CHO parental Ca -11, OXTR ag 3, OX1R antag-1 -1, OX1R antag-2 45* and OXTR potentiate 5.
CC1Oc2ccccc2N(CC(=O)NCC2CCCO2)C1=O (stereo unspecified) was read as V1aR counter 0, CHO parental Ca -5, OXTR ag 0, OX1R antag-1 -14, OX1R antag-2 2 and OXTR potentiate -4.
